From ChEMBL document CHEMBL2069274, “Novel 3-nitro-1H-1,2,4-triazole-based amides and sulfonamides as potential antitrypanosomal agents” (J Med Chem, 2012) come the findings set out here.

The source made the active and inactive calls. The calls are words filed in the database; no cut-off is given here. A value given as a limit tells only on which side of the number the result lay.

For series [1], the system named is Trypanosoma brucei rhodesiense. In words: Antitrypanosomal activity against Trypanosoma brucei rhodesiense STIB 900 trypomastigotes. In kind it is functional, organism-based. The method in brief:
(§1)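 96-well format screens: bloodstream-form T. b. rhodesiense trypomastigotes, T. cruzi amastigotes within infected L6 rat skeletal myoblasts, axenically grown L. donovani amastigotes, and uninfected L6 cells for cytotoxicity. IC50 (μM) obtained by linear regression from sigmoidal dose–inhibition curves.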

The test system of series [2] is Trypanosoma cruzi. In words: Antitrypanosomal activity against Trypanosoma cruzi Tulahuen C4 amastigotes. Type of series: functional, organism-based. Put shortly:
as §1

A further series relates to Leishmania donovani. Kind of series: Antileishmanial activity against Leishmania donovani MHOM-ET67/L82 amastigotes. In kind it is functional, organism-based. The method in brief:
as §1

A further series deals with L6. In words: Cytotoxicity against rat L6 cells. In kind it is cell-based. The method in brief: as §1
For series [3], the system named is Trypanosoma brucei brucei. In words: Antitrypanosomal activity against bloodstream form of Trypanosoma brucei brucei Lister 427 clone 221a. In kind it is functional, organism-based. The method in brief: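 Bloodstream-form parasites seeded at 1 × 10^3 per ml in growth medium with a range of compound concentrations; where required, TbNTR expression induced with tetracycline (1 μg/mL). Incubation 3 days at 37 °C, then Alamar blue added for a further 16 h. Cell density read and IC50 determined.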

The test system of series [4] is Trypanosoma brucei brucei. Kind of series: Activity of Trypanosoma brucei brucei recombinant Type I nitroreductase assessed as oxidised NADH level by spectrophotometric analysis. The method in brief:
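His-tagged recombinant TbNTR, purified, assayed spectrophotometrically at 340 nm with nitrotriazole substrate (100 μM) and NADH (100 μM); activity expressed as nmol NADH oxidized min−1 mg−1 enzyme.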

Series [5] concerns Trypanosoma cruzi. Kind of series: Ratio of benznidazole IC50 to compound IC50 for Trypanosoma cruzi Tulahuen C4 amastigotes. In kind it is functional.
The nature of series [6]: Selectivity index, ratio of IC50 for rat L6 cells to IC50 for Trypanosoma cruzi Tulahuen C4 amastigotes.
The target of series [7] is Trypanothione reductase (Trypanosoma brucei brucei) (UniProt P39051). In words: Inhibition of Trypanosoma brucei brucei trypanothione reductase at <100 uM.
The nature of series [8]: Selectivity index, ratio of IC50 for rat L6 cells to IC50 for Trypanosoma brucei rhodesiense STIB900 trypomastigotes.
In series [9] the test system is Trypanosoma brucei brucei. In words: Antitrypanosomal activity against bloodstream form of Trypanosoma brucei brucei Lister 427 clone 221a overexpressing tet-inducible NTR in absence of tetracycline after 3 days. Particulars: 72 h.
The test system of series [10] is Trypanosoma brucei brucei. Kind of series: Antitrypanosomal activity against bloodstream form of Trypanosoma brucei brucei Lister 427 clone 221a overexpressing tet-inducible NTR in presence of tetracycline after 3 days. The following applies: 72 h.
Series [11] relates to Trypanosoma brucei brucei. Kind of series: Selectivity ratio of IC50 for Trypanosoma brucei brucei Lister 427 clone 221a overexpressing tet-inducible NTR in absence of tetracycline to IC50 for Trypanosoma brucei brucei overexpressing tet-inducible NTR in presence of tetracyclin.
A short description of series [12]: Selectivity index, ratio of IC50 for rat L6 cells to IC50 for Leishmania donovani MHOM-ET67/L82 amastigotes.

Chain of Trypanothione reductase (Trypanosoma brucei brucei) (P39051 whole entry, looked up): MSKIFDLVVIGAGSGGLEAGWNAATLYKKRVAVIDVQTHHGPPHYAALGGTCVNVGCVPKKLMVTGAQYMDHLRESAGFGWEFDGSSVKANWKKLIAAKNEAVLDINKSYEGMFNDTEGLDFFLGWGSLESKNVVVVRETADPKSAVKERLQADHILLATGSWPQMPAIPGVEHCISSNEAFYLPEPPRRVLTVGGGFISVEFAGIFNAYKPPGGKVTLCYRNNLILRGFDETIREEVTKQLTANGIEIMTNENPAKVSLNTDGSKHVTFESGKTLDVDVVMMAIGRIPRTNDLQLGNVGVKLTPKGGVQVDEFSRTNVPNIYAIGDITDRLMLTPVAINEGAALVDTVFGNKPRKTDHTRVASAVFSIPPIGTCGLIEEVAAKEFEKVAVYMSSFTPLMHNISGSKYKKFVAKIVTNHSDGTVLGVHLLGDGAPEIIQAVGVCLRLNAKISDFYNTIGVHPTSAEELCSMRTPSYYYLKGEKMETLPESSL

As to `O=C(NCCCCn1cnc([N+](=O)[O-])n1)c1ccc2ccccc2n1`, the IC50 in series [1] was 4 µM; in the series with Trypanosoma cruzi [2], 0.132 µM; with Leishmania donovani it was 13.4 µM; in the series on L6, 91.5 µM; in series [3], above 10 µM. Further, in series [4], the result was Active. In addition, in the series with Trypanosoma cruzi [5], the “Ratio IC50” value was 11.8. The selectivity ratio in series [6] is 691.
Regarding `O=[N+]([O-])c1ncn(CCCNS(=O)(=O)c2ccc(C(F)(F)F)cc2)n1`, the 50% inhibitory concentration (IC50) amounted to 0.504 µM in series [1]; 0.359 µM in the series on Trypanosoma cruzi [2]; 13.1 µM with Leishmania donovani; 235 µM in the series with L6; 3.4 µM in series [3]; 7.83 µM in series [9]. Moreover, the 50% inhibitory concentration (IC50) in [10] amounted to 0.25 µM. Moreover, the outcome in series [4] was Active. The inhibition entry in [7] is “inactive”. The “Ratio IC50” value in the series on Trypanosoma cruzi [5] is on record as 4.4; in [11] it was 31. In addition, the selectivity ratio was found to be 656 in series [6] and 467 in series [8].
`O=C(NCCn1cnc([N+](=O)[O-])n1)c1ccc(C(F)(F)F)cc1`: the IC50 in [1] was 3.16 µM; in the series on Trypanosoma cruzi [2], 0.438 µM; in the series on Leishmania donovani it was 33.4 µM; in the series with L6 it was above 274 µM; in [3], 1.3 µM; in [9], 1.26 µM. For the same compound, in series [10], the IC50 was found to be 0.09 µM. Besides, the outcome in series [4] was Active. Moreover, in [7], the inhibition result is “inactive”. Further, the “Ratio IC50” value is recorded as 3.6 with Trypanosoma cruzi [5] and 14 in [11]. The selectivity ratio in series [6] is above 625.
Consider `O=C(NCCCCn1cnc([N+](=O)[O-])n1)c1ccc(OC(F)(F)F)cc1`, for which the half-maximal inhibitory concentration (IC50) was 1.39 µM in series [1]; 0.113 µM in the series on Trypanosoma cruzi [2]; 13 µM in the series on Leishmania donovani; above 268 µM in the series on L6; 3.6 µM in [3]; 1.05 µM in series [9]. In addition, the 50% inhibitory concentration (IC50) in [10] was determined as 0.1 µM. Moreover, the inhibition entry in series [7] was “inactive”. Besides, the “Ratio IC50” value came to 13.8 with Trypanosoma cruzi [5] and 11 in series [11]. Also, the results for the selectivity ratio in [6] and in series [8] were above 2380 and above 193, respectively.
`O=C(Cn1cnc([N+](=O)[O-])n1)NCc1ccccc1`: the IC50 was 9.96 µM in series [1]; 3.38 µM in the series with Trypanosoma cruzi [2]; 28.1 µM in the series on Leishmania donovani; 345 µM with L6; above 10 µM in series [3]. Moreover, in series [4], the outcome was Active. The “Ratio IC50” value in the series with Trypanosoma cruzi [5] was determined as 0.5. The selectivity ratio in series [6] turned out to be 102.
As for `O=[N+]([O-])c1ncn(CCCNS(=O)(=O)c2ccc(Cl)s2)n1`, the half-maximal inhibitory concentration (IC50) turned out to be 1.99 µM in series [1]; 0.438 µM in the series on Trypanosoma cruzi [2]; 33 µM in the series with Leishmania donovani; 244 µM in the series on L6; 2.3 µM in series [3]; 4.34 µM in series [9]. In series [10], the half-maximal inhibitory concentration (IC50) is 0.23 µM. Further, the “Ratio IC50” value in the series with Trypanosoma cruzi [5] came to 3.6; in series [11], 19. Moreover, the selectivity ratio was 556 in series [6], 7.4 in series [12] and 122 in [8].
For `CC1CS(=O)(=O)CCN1/N=C/c1ccc([N+](=O)[O-])o1` (stereo not drawn) [NIFURTIMOX], the result in [4] was Active. Also, in series [11], the “Ratio IC50” value was 13.
For `O=C(Cn1cnc([N+](=O)[O-])n1)NCc1ccc(C(F)(F)F)cc1`, the concentration for half-maximal inhibition (IC50) in [1] worked out at 6.47 µM; in the series on Trypanosoma cruzi [2] it was 0.97 µM; in the series on Leishmania donovani, 10.4 µM; in the series with L6, 129 µM; in series [3] it was 8.5 µM. Besides, the inhibition entry in series [7] was “inactive”. In addition, the “Ratio IC50” value in the series on Trypanosoma cruzi [5] was 1.6. Moreover, the selectivity ratio in series [6] was 133.
As to `O=C(Cn1cnc([N+](=O)[O-])n1)Nc1nc2ccc(Cl)cc2s1`, the half-maximal inhibitory concentration (IC50) in series [1] is 48.5 µM; in the series on Trypanosoma cruzi [2], 6.59 µM; in the series with Leishmania donovani, 5.82 µM; in the series with L6, 163 µM. Further, the “Ratio IC50” value with Trypanosoma cruzi [5] amounted to 0.2. Also, the selectivity ratio in series [6] is 24.8; in series [12], 28; in series [8], 3.4.
For `O=C(NCCCCn1cnc([N+](=O)[O-])n1)c1ccc(C(F)(F)F)cc1`, the 50% inhibitory concentration (IC50) in [1] was 0.501 µM; in the series with Trypanosoma cruzi [2], 0.176 µM; with Leishmania donovani it was 7.93 µM; with L6, 104 µM; in series [3], 0.9 µM; in [9], 1.3 µM. Besides, the IC50 in series [10] worked out at 0.13 µM. In addition, the outcome in series [4] was Active. The “Ratio IC50” value in the series on Trypanosoma cruzi [5] was found to be 8.9; in series [11], 10. Besides, the selectivity ratio came to 591 in [6] and 208 in [8].
As for `O=C(Cn1cnc([N+](=O)[O-])n1)N1CCC(Cc2ccccc2)CC1`, the IC50 in [1] is 3.4 µM; in the series on Trypanosoma cruzi [2], 0.307 µM; with Leishmania donovani it was 51.4 µM; in the series on L6 it was 144 µM; in series [3] it was above 10 µM. In [7], the inhibition result is “inactive”. For the same compound, the “Ratio IC50” value in the series on Trypanosoma cruzi [5] stood at 5.1. For the same compound, in series [6], the selectivity ratio amounted to 468.
As for `O=[N+]([O-])c1ncn(CCCCNS(=O)(=O)c2ccc(OC(F)(F)F)cc2)n1`, the concentration for half-maximal inhibition (IC50) was found to be 0.477 µM in series [1], 0.203 µM with Trypanosoma cruzi [2], 7.8 µM in the series on Leishmania donovani and 112 µM in the series with L6. The “Ratio IC50” value with Trypanosoma cruzi [5] turned out to be 7.7. In addition, the selectivity ratio in series [6] amounted to 552; in [12], 14.4; in series [8], 235.
In the case of `O=[N+]([O-])c1ncn(CCNS(=O)(=O)c2ccc(C(F)(F)F)cc2)n1`, the half-maximal inhibitory concentration (IC50) in series [1] was 2.79 µM; in the series on Trypanosoma cruzi [2] it was 0.803 µM; with Leishmania donovani, 32.4 µM; in the series on L6, 200 µM; in series [3], above 10 µM. Further, in series [4], the outcome was Active. Further, in the series on Trypanosoma cruzi [5], the “Ratio IC50” value worked out at 1.9. The selectivity ratio in series [6] was 248.
`O=[N+]([O-])c1nccn1CCCNS(=O)(=O)c1ccc(C(F)(F)F)cc1`: the IC50 is 27.5 µM in series [1], 1.66 µM in the series on Trypanosoma cruzi [2], 15.6 µM in the series with Leishmania donovani and 176 µM in the series on L6. The inhibition result in series [7] is “inactive”. In addition, the “Ratio IC50” value in the series with Trypanosoma cruzi [5] turned out to be 0.9. Moreover, the selectivity ratio in series [6] came to 106.
Consider `Cc1ccc(S(=O)(=O)NCCCn2cnc([N+](=O)[O-])n2)cc1`, for which the half-inhibitory concentration (IC50) in series [1] was 2.54 µM; with Trypanosoma cruzi [2] it was 0.412 µM; in the series with Leishmania donovani, 38.1 µM; in the series with L6 it was above 308 µM; in [3], 4 µM; in [9], 5.63 µM. Also, the IC50 in series [10] came to 0.24 µM. The “Ratio IC50” value is 3.8 in the series with Trypanosoma cruzi [5] and 23 in series [11]. Further, the results for the selectivity ratio in series [6] and in series [8] were above 747 and above 121, respectively.
`O=C(NCCCn1cnc([N+](=O)[O-])n1)Nc1cc(C(F)(F)F)cc(C(F)(F)F)c1`: the half-inhibitory concentration (IC50) in series [1] was 6.03 µM; in the series on Trypanosoma cruzi [2], 0.734 µM; in the series on Leishmania donovani, 11.4 µM; in the series with L6, 24.2 µM; in series [3], 1 µM; in [9] it was 0.81 µM. Also, the IC50 in series [10] was 0.18 µM. The “Ratio IC50” value with Trypanosoma cruzi [5] amounted to 2.1; in series [11], 5. For the same compound, the selectivity ratio in series [6] was 33; in series [8], 4.
Regarding `Cc1ccc2nc(NC(=O)Cn3cnc([N+](=O)[O-])n3)sc2c1`, the IC50 turned out to be 11.5 µM in series [1], 1.8 µM in the series on Trypanosoma cruzi [2], 5.91 µM with Leishmania donovani and 170 µM in the series on L6. Further, the “Ratio IC50” value with Trypanosoma cruzi [5] is 0.9. Besides, the selectivity ratio in series [6] stood at 94.4; in series [12] it was 28.7; in [8], 14.8.
Turning to `O=C(Cn1cnc([N+](=O)[O-])n1)Nc1nc2cc(Cl)ccc2o1`, the half-maximal inhibitory concentration (IC50) is 34.4 µM in [1], 7.88 µM with Trypanosoma cruzi [2], 4.68 µM with Leishmania donovani and 26.3 µM in the series on L6. Also, the “Ratio IC50” value with Trypanosoma cruzi [5] is given as 0.2. Moreover, the selectivity ratio in series [6] was 3.3; in series [12], 5.6; in [8], below 1.
Take `O=C(NCCCn1cnc([N+](=O)[O-])n1)c1ccc2ccccc2n1`: the half-maximal inhibitory concentration (IC50) in [1] was 3.22 µM; in the series on Trypanosoma cruzi [2], 0.138 µM; in the series with Leishmania donovani it was 19.9 µM; in the series on L6, 218 µM; in series [3] it was above 10 µM. Also, the result in series [4] was Active. In addition, the inhibition result in series [7] is “inactive”. For the same compound, the “Ratio IC50” value in the series on Trypanosoma cruzi [5] is listed as 11.3. The selectivity ratio in series [6] is 1580.

In general, IC50 refers to the concentration that inhibits the measured activity by half.
